In brackets after ≈: the same amount, converted by molar mass. One block for each compound: values may come before it.
Experiments:
[1] = system: HT-29 cells; test: 72 h proliferation inhibition test; format: cell-based, human; conditions: SRB
[2] = biological target: PDIA1a domain (residues 18–137) of human PDIA1 (Homo sapiens, UniProt P07237); test: Insulin turbidity assay with recombinant PDIA1a domain; format: biochemical; conditions: read-out: PDIA1a IC50 (insulin reduction); PDIA1a domain 8 µg/ml
Procedure, shortened: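 PDIA1a domain (human residues 18–137) was expressed in E. coli BL21(DE3) with an N-terminal His6-tag/TEV site, then purified by Ni affinity and size exclusion. Turbidity assay: 8 µg/ml protein in 0.1 mM potassium phosphate pH 7.6 and 2 mM EDTA, with 0.08 mM DTT during preincubation. Insulin with DTT was added to final 0.15 mM insulin and 0.16 mM DTT.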

[3] = system: CaCo-2 cells; test: 72 h proliferation inhibition test; format: cell-based, human; conditions: SRB
[4] = Basal cytotoxicity test, neutral red uptake; format: cell-based; conditions: mouse, Balb/c 3T3 mouse embryo fibroblast cells
[5] = biological target: recombinant human PDIA1 (Homo sapiens, UniProt P07237); test: Enzymatic insulin reduction; format: biochemical; conditions: for IC50: PDIA1 IC50, insulin reduction assay, full-length PDIA1 6 µg/ml (96 nM), pH 7.6, 37 °C
[6] = biological target: T1, recombinant human PDIA3 (Homo sapiens, UniProt P30101); test: Enzymatic insulin reduction; format: biochemical
T1 sequence (P30101 25-505): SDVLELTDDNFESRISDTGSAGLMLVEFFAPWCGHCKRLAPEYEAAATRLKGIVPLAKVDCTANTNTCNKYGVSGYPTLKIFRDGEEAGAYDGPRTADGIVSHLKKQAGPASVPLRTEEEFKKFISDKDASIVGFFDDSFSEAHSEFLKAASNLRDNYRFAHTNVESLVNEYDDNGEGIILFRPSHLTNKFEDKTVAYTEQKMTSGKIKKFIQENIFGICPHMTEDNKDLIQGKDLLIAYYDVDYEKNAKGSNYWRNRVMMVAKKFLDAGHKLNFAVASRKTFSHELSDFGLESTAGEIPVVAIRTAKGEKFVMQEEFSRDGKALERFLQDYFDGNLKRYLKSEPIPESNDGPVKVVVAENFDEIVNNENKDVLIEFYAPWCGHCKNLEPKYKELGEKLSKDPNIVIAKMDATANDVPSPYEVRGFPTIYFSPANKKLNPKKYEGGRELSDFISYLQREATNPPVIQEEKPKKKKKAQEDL
Procedure, shortened: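 Recombinant human PDIA3 (E. coli-expressed), 12 µg/ml (205 nM), was preincubated with test compound in 0.1 mM phosphate buffer pH 7.6, 2 mM EDTA and 0.08 mM DTT. Final DMSO was below 1%. Reaction was started with insulin plus DTT (final 0.15 mM insulin, 0.16 mM DTT). β-chain aggregation turbidity was read at 650 nm for 60 min at 37 °C.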

[7] = system: arterial thrombosis; test: Rat model of arterial thrombosis; format: in vivo; conditions: intravenously, 10 min prior to induction of arterial thrombosis, rats
Procedure, shortened: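 Wistar rats were anaesthetised with pentobarbital (40 mg/kg i.p.) on a 37 °C heated table. Right common carotid artery was stimulated at 1 mA for 10 min via an anode under the artery and a subcutaneous hind-limb cathode.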

Sequence of recombinant human PDIA1 (P07237 18-508): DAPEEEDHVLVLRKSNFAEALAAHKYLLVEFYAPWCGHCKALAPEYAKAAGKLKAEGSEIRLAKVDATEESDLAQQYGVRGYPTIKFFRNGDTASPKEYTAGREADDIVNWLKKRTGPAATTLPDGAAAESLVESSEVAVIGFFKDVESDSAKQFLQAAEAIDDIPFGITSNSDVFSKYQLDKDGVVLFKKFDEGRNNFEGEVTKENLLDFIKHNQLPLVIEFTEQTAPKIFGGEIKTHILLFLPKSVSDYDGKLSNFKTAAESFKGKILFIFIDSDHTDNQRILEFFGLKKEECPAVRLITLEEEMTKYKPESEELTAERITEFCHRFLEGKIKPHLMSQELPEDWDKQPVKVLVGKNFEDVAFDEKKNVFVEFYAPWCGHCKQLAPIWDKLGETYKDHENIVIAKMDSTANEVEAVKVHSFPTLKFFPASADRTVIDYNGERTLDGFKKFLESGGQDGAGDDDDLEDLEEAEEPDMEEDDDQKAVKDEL
Sequence of PDIA1a domain (residues 18–137) of human PDIA1 (P07237 18-137): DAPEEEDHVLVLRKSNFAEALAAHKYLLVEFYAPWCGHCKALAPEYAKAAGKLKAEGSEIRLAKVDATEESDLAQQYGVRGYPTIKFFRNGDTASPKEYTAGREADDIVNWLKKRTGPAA

IC50, 72-h antiproliferative assay, HT-29 [1]: 0.41 ± 0.05 µg/mL (≈ 1.08 µM)
IC50 [2]: 13 ± 0.6 µM
IC50, 72-h antiproliferative assay, CaCo-2 [3]: 0.41 ± 0.1 µg/mL (≈ 1.08 µM)
Compound: COc1ccc(N2C(=O)/C(=C\c3ccc([N+](=O)[O-])s3)SC2=S)cc1 [CCF642]

Compound: Cc1ccc(S(=O)(=O)N2CC2C=O)cc1 (stereo not drawn) [Compound C-3262, 1-(p-tolylsulphonyl)aziridine-2-carbaldehyde]
IC50 at 24 h [4]: 4 ± 0.2 µM

Compound: CC(=O)C1CN1S(=O)(=O)c1ccc(C)cc1 (stereo not drawn) [Compound C-3263, 1-[1-(p-tolylsulphonyl)aziridin-2-yl]ethanone]
IC50 at 24 h [4]: 8 ± 1 µM
IC50 [5]: 15.6 ± 0.8 µM

Compound: CCCCc1ccc(S(=O)(=O)N2CC2C(C)=O)cc1 (stereo not drawn) [Compound C-3272, 1-[1–(4-Butylphenyl)sulphonylaziridin-2-yl]ethanone]
IC50 at 24 h [4]: < 1 µM

Compound: CCCCc1ccc(S(=O)(=O)N2CC2C=O)cc1 (stereo not drawn) [Compound C-3273, 1–(4-Butylphenyl)sulphonylaziridine-2-carbaldehyde]
IC50 at 24 h [4]: < 1 µM
IC50 [5]: 3.2 ± 0.2 µM
IC50 [6]: 5.4 ± 0.2 µM

Compound: Cc1ccc(S(=O)(=O)N2CC2C#N)cc1 (stereo not drawn) [Compound C-3314, 1-(p-tolylsulphonyl)aziridine-2-carbonitrile]
IC50 at 24 h [4]: 52 ± 3 µM
IC50 [6]: 188 ± 7.5 µM

Compound: Cc1ccc(S(=O)(=O)N2CC2C(=O)O)cc1 (stereo not drawn) [Compound C-3612, Lithium 1-tosylaziridine-2-carboxylate]
IC50 at 24 h [4]: 2610 ± 89 µM

IC50, 72-h antiproliferative assay, HT-29 [1]: 12.64 ± 8.4 µg/mL (≈ 39.8 µM)
IC50, 72-h antiproliferative assay, CaCo-2 [3]: 9.12 ± 3.4 µg/mL (≈ 28.7 µM)
Compound: O=C(C1CC1)N1CCN(Cn2sc3ccccc3c2=O)CC1 [LOC14]

Compound: NC(=O)C1CN1 (stereo not drawn) [Leakadine, 2-carbamoylaziridine]
inhibition at 1000 µM ([5]; read-out: Inhibition of PDIA1 activity): ~30%

Compound: O=c1c(O[C@@H]2O[C@H](CO)[C@@H](O)[C@H](O)[C@H]2O)c(-c2ccc(O)c(O)c2)oc2cc(O)cc(O)c12 [isoquercetin]
effect on arterial thrombus formation (thrombus weight) [7]: only tended to reduce thrombosis

IC50 [5]: 4 ± 0.3 µM
IC50 [6]: > 200 µM
Compound: C[C@@H]1O[C@@H](OC[C@H]2O[C@@H](Oc3c(-c4ccc(O)c(O)c4)oc4cc(O)cc(O)c4c3=O)[C@H](O)[C@@H](O)[C@@H]2O)[C@H](O)[C@H](O)[C@H]1O [rutin]
effect on arterial thrombus formation (thrombus weight) [7]: significantly inhibited arterial thrombus formation

IC50 [2]: 18.3 ± 0.7 µM
Compound: PACMA31
